Screening data: PubChem, Broad Institute
In the library only some 3.5% were active in any assay of this set; here they are far more common.
FGF22 binding – binders of human FGF22 protein, primary screen, FGF22 synaptogenesis inhibitor project, biophysical, thermal shift, single point | activity (Tm shift, normalised), % at 9.99 µM | recombinant FGF22 thermal shift, SYPRO orange fluorescence; percent of sucrose octasulfate shift, DMSO zero | AID 651658, 2012 | 1.5% of 340,000 active | Fibroblast growth factor 22 (Homo sapiens), Q9HCT0;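 active = mean Tm shift, scaled 0 neutral to 100 positive control, at about 1.3% or above, every replicate too, limit read from the data; inconclusive = no clear call, values can overlap the other calls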
Target sequence (Q9HCT0 whole entry, looked up): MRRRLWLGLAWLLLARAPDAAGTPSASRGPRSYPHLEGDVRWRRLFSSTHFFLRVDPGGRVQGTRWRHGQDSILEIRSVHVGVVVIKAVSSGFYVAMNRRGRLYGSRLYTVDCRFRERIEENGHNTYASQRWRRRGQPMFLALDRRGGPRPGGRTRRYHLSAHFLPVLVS
Cneo AK release – Cryptococcus neoformans cell lysis inducers, primary screen, AK release luminescence, single concentration | 0.2% of 360,000 active | lysis activity, % at 15 µM | AID 651654, 2012 | C. neoformans lysis, adenylate kinase release luminescence, 4 h; normalised: neutral wells 0, clomiphene wells 100;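 active = mean lysis activity across replicates of at least 80%, whatever share of replicates individually reach that level; inactive = mean lysis activity below 80%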
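Material – log-phase Cryptococcus neoformans yeast cells · Input – 5 × 10^6 yeast cells/mL · Medium – fresh YPD growth medium · Doses – single compound concentration per well · Timing – static 4 h at 37 °C with compound, 1 h detection · Detection – adenylate kinase release luminescence · Read-out – signal increase indicating cell lysis · Control set – Clomiphene as positive lysis control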
ERAP1 HTS inh – human ERAP1 aminopeptidase inhibitors, primary screen, biochemical, single point, plate reader; recombinant ERAP1, Leu-AMC fluorescence, 60 min; 0.15% of 340,000 active; inhibition, % at 10.7 µM; Endoplasmic reticulum aminopeptidase 1 (Homo sapiens), Q9NZ08;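 active = mean replicate inhibition of at least 30%, or all replicates individually reaching that 30% level; inactive = mean below 30% and not every replicate reaching it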;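 also: 0% = neutral control wells and 100% = L-leucinethiol positive control wells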
HIV Env fusion – inhibitors of HIV-1 Env-driven cell-cell fusion, primary screen, HeLa-JRFL effector, CEM21 target cells, luciferase; inhibition, % at 12.3 µM; AID 651610, 2012; 1.1% of 360,000 active;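 active = mean replicate inhibition score of at least 50 and every replicate individually at or above 50; inconclusive = only one of the two criteria met; inactive = mean below 50 and not all replicates reaching 50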;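 also: 0% = plate neutral controls and 100% = maraviroc near 300 nM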
rRNA inh HTS – reduced GFP signal of wild-type E. coli, primary screen, bacterial rRNA inhibitor project, GFP/RFP fluorescence, OD600, single point | E. coli WT GFP vs humanized-ribosome RFP mutants, 24 h; stronger effect = lower value; DMSO median 0, no signal -100 | GFP signal change (wild-type ribosome), % (no concentration beside the values) | 1.6% of 350,000 active;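 active = significant combined selectivity score with lowered wild-type GFP, culture density cut under 30%, mutant RFP and density less affected; inactive = any of these conditions unmet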
PGC1a acetyl inh – inhibitors of PGC1a acetylation signal, primary screen, cell-based, U2OS, AlphaScreen, inhibitor mode | AID 651687, 2012 | 0.17% of 350,000 active | AlphaScreen anti-acetyl-lysine; with virally co-expressed GCN5 acetyltransferase | inhibition, % at 15.6 µM;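 active = every replicate shows inhibition of at least 40%; inconclusive = mean inhibition at least 40% but some replicate below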;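 also: 0% = neutral control wells and 100% = positive control wells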
* = called active by the depositor; ? = inconclusive; / = not tested or not shown; [ ] = remark or other dose.

SMILES	FGF22 binding	Cneo AK release	ERAP1 HTS inh	HIV Env fusion	rRNA inh HTS	PGC1a acetyl inh
COc1ccccc1N(C1=NCCCS1)S(=O)(=O)c1ccc(C(C)(C)C)cc1	0	/	4	9	-16*	-21
COCCN(C(=O)COC(=O)c1ccc(C=O)cc1)c1c(N)n(Cc2ccccc2)c(=O)[nH]c1=O	0	5	-2	58*	16	/
Cc1[nH]nc(N2CCCCC2)c1[N+](=O)[O-]	/	4	/	19	/	12
CCOC(=O)N1CCN(C(=O)/C(=C/c2ccc(F)cc2)NC(=O)c2ccccc2)CC1	0	-2	-3	-5	7	6
COc1cc(CNCc2ccncc2)cc(Br)c1OCc1ccccc1F	/	0	/	67*	/	7
CCC(=O)Nc1ccc2c(c1)C(=O)N(C)[C@H]1CC[C@@H](CC(=O)NCCCN(C)C)O[C@@H]1CO2	0	0	0	-5[16.7 µM]	2	-3
CCOC(=O)N1CCN(C(=O)C2CCN(S(=O)(=O)c3cc(OC)ccc3OC)CC2)CC1	43*	/	-1	6	-5	2
CCC(CC)C(=O)Nc1cccc(C(=O)NCCc2ccccc2)c1	0	/	-9	-1	-3	-8
Cc1ccccc1-c1nnc(-c2ccccc2C)o1	/	-4	/	-198	/	4
Cn1cc(-c2ccc(Cl)cc2)cc(C#N)c1=O	43*	/	-8	-28	6	-10
COc1ccc(CCNC(=O)COC(=O)c2ccc(Br)o2)cc1	/	1	/	-23	/	7
COc1ccc(CC(=O)O/N=C(\N)c2ccccc2)cc1OC	0	0	0	-2	-22*	-8
O=C(O)CCNC(=O)c1ccc(Br)o1	/	2	/	/	/	-3
Cc1cccc(C(=O)OCC(=O)c2c(N)n(CC(C)C)c(=O)n(C)c2=O)c1O	0	/	-4	60*	-2	/
OC[C@@H]1[C@H](c2ccc(C#CC3CCCC3)cc2)[C@H]2CN(CCC(F)(F)F)CCCCN12	0	24	1	/	-58	81*
COc1ccc(-c2[nH]ncc2CN2CCCC(C(=O)c3cccc(OC)c3)C2)cc1 (stereo unspecified)	0	2	0	-7	6	-2
COc1ccccc1NC(=O)N(C)C[C@@H]1Oc2cc(Br)ccc2S(=O)(=O)N([C@H](C)CO)C[C@@H]1C	0	-5	0	-3[16.7 µM]	0	-8
Oc1ccc(N=Nc2ccccc2)cc1	0	-4	1	-67	-18	0
O=C1[C@H](Cc2ccccc2)NCCCC[C@H](c2ccc(Cl)cc2)N1Cc1ccccc1	0	4	-3	86*	-3	/
COc1ccccc1CN1CC[C@H]2[C@H](CO)Nc3ccc(C#Cc4ccccc4)cc3[C@H]21	0	115*	-1	/	-55	6
O=C(CN1C(=O)C2CCCCC2C1=O)NC1CCCc2ccccc21 (stereo unspecified)	/	1	0	1	5	/
CC1=Nc2ccccc2/C1=C/c1sc(=N)n(-c2nccs2)c1O	/	6	0	/	-59	/
C[C@H]1CN([C@@H](C)CO)C(=O)Cc2cc(NC(=O)Nc3ccc(C(F)(F)F)cc3)ccc2O[C@@H]1CN(C)Cc1ccccc1	0	-1	2	82*[16.7 µM]	0	/
COc1cccc(C2=CC(=O)CC(C)(C)C2)c1OC	0	-1	-2	11	-16	/
CCC(=O)N1C[C@@H](C)[C@@H](OC)CN(C)C(=O)c2ccc(NC(=O)COC)cc2OC[C@@H]1C	0	2	1	-3[16.7 µM]	1	-5
SMILES	FGF22 binding	Cneo AK release	ERAP1 HTS inh	HIV Env fusion	rRNA inh HTS	PGC1a acetyl inh
O=C(COc1ccc(Br)cc1)N/N=C1/SCC(=O)N1Cc1ccco1	0	/	3	-4	-23*	/
CCOc1ccc(CCN2C(=S)N([C@@H](Cc3ccccc3)CN3CCC[C@@H]3CN3C(=S)NC[C@@H]3Cc3ccc(O)cc3)C[C@@H]2CC(C)C)cc1	0	-1	/	64*	20	-12
O=C(NNC(=O)C1CCC1)c1ccc(Br)cc1	0	2	2	-14	3	/
O=C(Cn1cc(C(F)(F)F)cc(Cl)c1=O)NCc1ccc(F)cc1	0	1	-4	3	5	/
CCOC(=O)Cn1c(=N)n(CCOc2ccc(Br)cc2)c2ccccc21	0	3	-2	15	-48*	-1
Cc1c(C(=O)NC(C)c2ccc(-n3ccnc3)cc2)cccc1[N+](=O)[O-] (stereo unspecified)	0	1	-3	3	8	/
CS(=O)(=O)N(Cc1ccccc1)c1ccc(C(=O)NC2CCCCC2O)cc1 (stereo unspecified)	/	/	/	/	/	-4
Cc1ccc(-c2nnc(N3CCN(C(=O)c4cccs4)CC3)c3ccccc23)cc1	0	/	-2	24	-23	/
COc1ccc(S(=O)(=O)N2CCC(O)(c3ccc(Cl)cc3)CC2)cc1OC	0	/	-1	11	-24*	6
Fc1ccc(CSc2nc3ccccc3[nH]2)cc1	/	-10	/	/	/	-22
CCCN(CCC)c1nc(-c2ccccn2)nc2ccccc12	0	3	2	71*	-57	27
C[C@@H]1CN([C@H](C)CO)C(=O)c2cccc(NC(=O)C3CC3)c2O[C@@H]1CN(C)S(C)(=O)=O	0	-1	4	14[16.7 µM]	5	8
CCCCCCCCN1C(=O)[C@H](CC(=O)NCc2ccccc2)C[C@@]2(C(=O)OCC)CCCC=C12	0	/	/	20	12	/
Cc1ccc([C@H]2C(C(=O)O)=CC[C@@H](c3ccc(C)cc3)N2S(=O)(=O)c2ccccc2C)cc1	/	-1	/	-22	-39*	12
Cc1ccnc(N2CCC(C(=O)NNC(=O)COc3cccc4ccccc34)CC2)n1	43*	/	-3	12	8	/
CCCC1(C(=O)O)NC(c2ccccc2O)C2C(=O)N(c3cccc(Cl)c3)C(=O)C21 (stereo unspecified)	0	1	2	-1	-1	-5
CCNC(=O)C[C@@H]1CC[C@@H]2[C@H](COC[C@H](O)CN2C(=O)Nc2ccc3c(c2)OCO3)O1	0	-4	-1	/	3	-10
O=C(Nc1ccc(Oc2ccc(NC(=O)Nc3ccc([N+](=O)[O-])cc3)cc2)cc1)Nc1ccc([N+](=O)[O-])cc1	0	0	2	60*	-17	/
